# Bioassay records (PubChem BioAssay)
# HCV core dimer: blocks dimerization of HCV core protein; TR-FRET GST/Flag-core106 dimerization, 1536-well; inhibition, % at 5 µM; 0.33% of 300,000 active;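 active = inhibition above the mean of all tested compounds plus 3 SD, set per screening campaign, cut at about 45% in these data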
#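 System: GST/Flag-tagged HCV core106 proteins. Incubation: compound-protein-antibody incubation 4 h at 22.5 °C. Technique: HTRF with 340 nm excitation, 617/671 nm emission. Medium: KF-containing HEPES buffer, pH 7.45, DTT, CHAPS, BSA. Read-out: inhibition (%) from 671 over 617 nm ratio. Also added: Eu(K)-anti-GST 90 ng/mL plus XL665-anti-Flag 1 µg/mL.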
# PP5 primary: PP5 (human) phosphatase inhibition | purified PP5c, OMFP substrate fluorescence | inhibition, % at 6.7 µM | 0.18% of 320,000 active | AID 1987;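 active = inhibition above the campaign's mean inhibition across all tested compounds plus 3 SD, cut at about 9.5% in these data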;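 note: 0% = DMSO only and 100% = 100 µM cantharidin control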
# Target sequence (P53041 whole entry, looked up): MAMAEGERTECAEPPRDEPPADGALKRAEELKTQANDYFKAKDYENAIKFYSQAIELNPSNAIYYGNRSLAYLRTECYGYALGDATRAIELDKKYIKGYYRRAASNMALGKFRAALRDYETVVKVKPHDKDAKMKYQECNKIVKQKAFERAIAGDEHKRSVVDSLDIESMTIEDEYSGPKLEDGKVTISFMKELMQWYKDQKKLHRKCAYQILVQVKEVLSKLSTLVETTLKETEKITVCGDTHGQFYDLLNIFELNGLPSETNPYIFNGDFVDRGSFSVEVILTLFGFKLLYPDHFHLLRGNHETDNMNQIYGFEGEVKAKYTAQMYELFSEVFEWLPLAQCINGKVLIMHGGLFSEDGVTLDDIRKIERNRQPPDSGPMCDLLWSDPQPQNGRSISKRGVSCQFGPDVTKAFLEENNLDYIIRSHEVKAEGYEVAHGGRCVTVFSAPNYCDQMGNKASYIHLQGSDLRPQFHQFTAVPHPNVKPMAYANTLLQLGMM
# Myeloid diff MLP: compounds promoting myeloid differentiation. ER-HoxA9 myeloid progenitors, lysozyme-GFP differentiation, flow cytometry. calls only at 10 µM. 1% of 360,000 active. AID 624256;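 active = normalized GFP-positive differentiation at or above the plate's own cutoff, the solvent-only control mean plus 3 SD; inconclusive = no clear call, values can overlap the other calls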;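 note: cells exposed to compound for four days before flow analysis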
# CTSL1 counter: counter-screen for PFM18AAP inhibitors: inhibitors of F. hepatica cathepsin L1. inhibition, % at 5.96 µM. 0.49% of 300,000 active. recombinant F. hepatica cathepsin L1, Z-Leu-Arg-MCA fluorescence;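 active = inhibition above the mean of all tested compounds plus 3 SD, set per screening campaign, cut at about 17% in these data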;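 note: 0% = plate median of test compound wells and 100% = 1 µM Z-Phe-Ala-diazomethylketone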
# NadD block: NadD (S. aureus) enzyme inhibition | purified NadD enzyme, colorimetric absorbance read-out | inhibition, % at 20 µM | 0.78% of 360,000 active | AID 602399; in the data active = inhibition above about 26%
# PP1 counter: counter-screen for PP5 inhibitors: inhibitors of human PP1-alpha. AID 2235. inhibition, % at 6.7 µM. purified PP1alpha, OMFP fluorescence. 0.9% of 320,000 active. P62136;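 active = inhibition above the mean inhibition of all tested compounds plus 3 SD, computed separately for each screening campaign, cut at about 15% in these data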
# The depositor's hits bear a star; i = inactive; ? = inconclusive; / = no result given; + = active, no number. Sampled rows, rich in hits. Any-hit rate of the full collection: about 3.1%.
SMILES,HCV core dimer,PP5 primary,Myeloid diff MLP,CTSL1 counter,NadD block,PP1 counter
CC(C)[C@H](NC(=O)N1CCn2c1nc1ccccc12)C(=O)N[C@@H](C(=O)O)c1ccccc1,-2,3,i,-2,-2,3
Cn1c(=O)c2c(-c3ccccc3)n(-n3cnnc3)cc2n(C)c1=O,-3,0,i,25*,4,-3
CCCCCCn1c(=O)n2n(c1=O)[C@@H]1CN(S(=O)(=O)c3ccc(C)cc3)C[C@]1(O)[C@@H](OC(=O)NCc1ccco1)C2,/,/,i,/,-4,/
Cc1cccn2c(=O)nc(SCC(=O)N3CCC(C)CC3)nc12,-4,-1,i,2,-2,-3
c1csc(C2Nc3cccc4cccc(c34)N2)c1,-1,3,i,5,31*,0
Cc1ccc2nc(COC(=O)c3cnccn3)cc(=O)n2c1,/,/,i,/,1,/
COc1ccc(NC(=O)c2ccc(NC(=O)c3cccs3)cc2)cc1,-10,2,i,1,-1,2
CCCCN(C(=O)c1cc(=O)[nH]c2ccccc12)c1c(N)n(CCCC)c(=O)[nH]c1=O,-4,2,+,1,0,-6
C/C(=N\NS(=O)(=O)c1ccc(C)c([N+](=O)[O-])c1)c1cc2ccccc2o1,-3,2,+,0,2,-1
Oc1ccccc1/C=N/Nc1cccc2cccnc12,-9,0,+,1,-1,-1
CCCN(C(=O)CCCSc1nc2ccccc2[nH]1)c1c(N)n(Cc2ccccc2)c(=O)[nH]c1=O,1,1,i,19*,-1,3
O=C1N[C@H]2CC=C[C@H]2Nc2ccccc21,/,/,+,/,2,/
COc1ccccc1S(=O)(=O)N(C)C[C@@H]1Oc2ncc(-c3ccc(C)cc3)cc2C(=O)N([C@H](C)CO)C[C@@H]1C,/,/,i,/,18,/
COc1ccc(CC(=O)OCCc2cc3cc(OC)c(OC)cc3c(=O)o2)cc1,/,1,i,/,1,-2
CC(C(=O)Nc1ccc(S(=O)(=O)N2CCCC2)cc1)N1CCCC(C(N)=O)C1 (centres undefined),/,/,i,/,10,/
CC(C)c1ccc(NC(=O)[C@H](Cc2c[nH]c3ccccc23)NC(=O)[C@@H]2Cc3ccccc3CN2)cc1,0,5,i,1,25,16*
O=C(O)C1Nc2c(O)cccc2C2C=CCC12 (centres undefined),50*,6,i,-3,40*,50*
O=C(/C=C/c1cn(CC(O)CN2CCCCCC2)c2ccccc12)c1cccs1 (centres undefined),0,0,+,-2,14,0
O=[N+]([O-])c1cccc(C(=Nc2ccccc2Cl)NO)c1,-3,4,i,-3,4,1
O=C(c1ccccc1)C1CC=CCC1C(=O)c1ccccc1 (centres undefined),/,/,i,/,-5,/
COC(=O)CN(C#N)c1nc(NC(C)C)nc(NC(C)C)n1,-3,2,i,69*,6,0
O=S1(=O)c2ccccc2N=NN1Cc1cc(Cl)cc(Cl)c1,46*,-2,/,2,/,2
O=C(Nc1ncnc2c1C(c1ccccc1)c1c(ccc3ccccc13)O2)c1ccccc1 (centres undefined),/,/,i,/,26,/
CC/C=C\C/C=C\C/C=C\CCCCCCCC(=O)O,29,0,i,26*,2,1
C/C(=N\NC(=O)C1CC1)c1ccc(C)cc1C,-3,0,i,-2,0,-4
SMILES,HCV core dimer,PP5 primary,Myeloid diff MLP,CTSL1 counter,NadD block,PP1 counter
O=C(COC(=O)Cc1ccc(Cl)cc1Cl)NC1CC1,/,/,i,/,-3,/
CCOC(=O)[C@H]1O[C@@H]1C(=O)N[C@@H](CC(C)C)C(=O)NCCC(C)C,-3,0,i,106*,-2,1
O=C(OCCOc1ccccc1F)c1cccc(S(=O)(=O)N2CCOCC2)c1,/,2,+,/,-4,-2
CN(CC(=O)Nc1cccc(F)c1)C(=O)c1cccc(-n2cccc2)c1,64*,2,i,2,4,3
CCOC(=O)C1=C(CSc2nc3c(cc2C#N)CN(C)CC3)OC(N)=C(C#N)C1c1ccccc1 (centres undefined),52*,-5,i,3,11,17*
Nc1nonc1-n1nnc(C(=O)N/N=C/c2cc(Br)ccc2O)c1CNc1ccccc1,13,3,?,1,53*,17*
CCCCc1ccc(-c2csc(/C(C#N)=C/c3ccco3)n2)cc1,-3,0,+,4,-6,4
Cc1ccc(-c2n[nH]c(=S)n2/N=C/c2ccc(C)s2)cc1,8,3,i,3,6,-2
COc1ccc(C(=O)O)cc1S(=O)(=O)Nc1ccc2cn[nH]c2c1,/,/,i,/,3,/
O=C(OCC(O)COC(=O)c1cccnc1)c1cccnc1,3,2,+,-2,-3,0
Cc1ccc(C(=O)Nc2nnc(-c3ccco3)o2)cc1,0,1,i,0,10,-2
CC[C@]12C(=O)N(C)C[C@H]([C@@H]3C(=O)N(Cc4ccccc4)C(=O)[C@@H]31)N2C(=O)c1ccccc1,/,/,+,/,4,/
CN(C)c1ccc(CNC(=O)C2CCN(S(=O)(=O)c3ccc4c(c3)CCCC(=O)N4)CC2)cc1,7,0,+,-3,-9,1
CC1CC(=O)c2ccccc2C1C (centres undefined),/,/,i,/,0,/
CCCCOc1ccc(C(=O)NCC(=O)N2CCN(C(=O)c3ccco3)CC2)cc1,3,2,i,-1,-3,-8
O=C(NCc1ccccc1)C1CCN(S(=O)(=O)c2ccc(N3CCCC3=O)cc2)CC1,-17,1,i,17*,-2,-8
CC1(C(=O)NS(=O)(=O)C2CC2)CCCN(C(=O)C2(c3ccc(Cl)cc3)CCCC2)C1 (centres undefined),/,/,i,/,8,/
COc1cccc2c(C)nc(Nc3nc(CSc4nnc(C)s4)cc(=O)[nH]3)nc12,4,1,+,3,-7,0
CC1(C)CC[C@]2(C(=O)O)CC[C@]3(C)C(=CCC4[C@@]5(C)CC[C@H](O)C(C)(C)C5CC[C@]43C)C2C1 (some centres undefined),-10,5,i,-1,27,0
